The source of these data is paper PMC11839910 (Nature Communications, 2025).

In data set [1] the target is human serum albumin (HSA) (Homo sapiens, UniProt P02768). The class given is in vitro ADME. To be noted: intact protein LC-MS.
Data set [2] deals with T1, SOD1^G93A (Homo sapiens, UniProt P00441, G94A). The data set can be described thus: Intact protein LC-MS of covalent drug candidates with purified SOD1^G93A. The class given is binding.
The target in data set [3] is T1, SOD1^G93A. The data set can be described thus: In vivo target engagement. The procedure, abridged:
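Hemizygous B6SJL-Tg(SOD1*G93A)1Gur/J mice (15–30 weeks, either sex) were dosed in PBS or water (<2% final DMSO): 10 mg/kg IV, 12.5 or 30 mg/kg SC, or 20 mg/kg SC with collection at 1 h. Blood and brain underwent chloroform–ethanol extraction, then intact-protein C4 LC-MS for %TE against a 37% METE. Doses were re-estimated as old dose × (METE/%TE). Duplicate.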

In data set [4] the target is T1, SOD1^G93A. The class given is binding. The note with it: transgenic ALS^G93A mouse brain homogenate.
For data set [5], the system named is albumin. The note with it: cited from earlier work.
Data set [6] can be described thus: Solubility limit in IV dose formulation. The data set is classed as physicochemical.
Data set [7] concerns SOD1^G93A mouse model. The note with it: cited from earlier work.

Converted amounts (≈) assume the structure as drawn. “Also recorded” adds a separate entry of the source.

T1 sequence (P00441 2-154 G94A limits assumed): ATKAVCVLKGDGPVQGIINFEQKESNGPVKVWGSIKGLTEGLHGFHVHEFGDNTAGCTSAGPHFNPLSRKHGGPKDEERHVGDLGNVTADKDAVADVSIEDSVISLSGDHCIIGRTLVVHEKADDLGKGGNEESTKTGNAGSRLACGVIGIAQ
Sequence of human serum albumin (HSA) (P02768 25-609): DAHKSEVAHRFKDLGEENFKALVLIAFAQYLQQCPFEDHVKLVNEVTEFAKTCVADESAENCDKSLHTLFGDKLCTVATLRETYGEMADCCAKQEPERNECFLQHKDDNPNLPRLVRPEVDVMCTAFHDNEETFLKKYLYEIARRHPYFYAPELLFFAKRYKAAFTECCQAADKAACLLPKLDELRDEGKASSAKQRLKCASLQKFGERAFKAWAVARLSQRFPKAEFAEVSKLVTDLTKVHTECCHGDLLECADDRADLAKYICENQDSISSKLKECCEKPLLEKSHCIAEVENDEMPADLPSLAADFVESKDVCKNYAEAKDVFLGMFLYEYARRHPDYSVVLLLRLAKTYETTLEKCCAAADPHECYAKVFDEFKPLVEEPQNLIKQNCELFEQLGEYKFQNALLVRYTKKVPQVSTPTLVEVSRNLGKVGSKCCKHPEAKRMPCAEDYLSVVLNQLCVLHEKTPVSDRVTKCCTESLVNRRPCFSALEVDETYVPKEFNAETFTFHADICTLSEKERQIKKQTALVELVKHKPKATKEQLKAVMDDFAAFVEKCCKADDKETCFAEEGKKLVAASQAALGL

`C=CC(=O)N1CCC[C@@H](n2nc(-c3ccc(Oc4ccccc4)cc3)c3c(N)ncnc32)C1` [ibrutinib]: in data set [1], the “covalent binding to HSA” value is reported as “minimal binding; also recorded: limited, but detectable covalent binding”.
On to `[O-][S+]1CCCCS1` (stereo not shown) [S-XL6, 1,2-dithiane-1-oxide], for which the “proposed MoA confirmed by intact drug-protein mass (D1)” value (“proposed MoA confirmed” for short) in data set [2] is listed as “confirms the proposed MoA”. Also, the “in vivo target engagement, detection of drug-protein complex” value in data set [3] (brain, 1-hr post-dose via SC) is recorded as “successful detection of cross-linked dimer”. In data set [1], the “covalent binding to HSA” value is recorded as “negligible binding; also recorded: no detectable HSA binding”. The “in vitro target engagement in target tissue homogenate (predicted mass shift)” value in data set [4] is “show the predicted mass shifts”.
The solubility is how much of the substance goes into solution per volume. Low values mean a poorly soluble substance, high ones a readily soluble substance. Turning to `CCN(CC)C(=S)SSC(=S)N(CC)CC` [disulfiram], the “proposed MoA confirmed” value in data set [2] is “shows the predicted molecular mass”. For the same molecule, the “METE reached in vivo (D5)” value in data set [3] (at a 20 mg/kg dose imposed by solubility limit) is listed as “could not be reached”. Further, in data set [1], the “covalent binding to HSA” value was “showed drug-related mass shifts with HSA”. The “plasma protein binding via albumin” value in data set [5] was “high plasma protein binding”. For the same molecule, in data set [6], the solubility came to 4000 µg/mL (≈ 13.5 mM).
In the case of `O=c1c2ccccc2[se]n1-c1ccccc1` [ebselen], in data set [2], the “proposed MoA confirmed” value is reported as “confirms its proposed MoA”. The “METE reached in vivo (D5)” value in data set [3] (at ~22% of LD50 (20 mg/kg SC, 1 h)) is “could not be reached”. For the same molecule, in data set [3] (brain and blood of dosed SOD1^G93A mouse), the “effect on SOD1 in vivo (modification of SOD1^G93A)” value was “promoting cysteinylation (in brain) and glutathionylation (in blood)”. Moreover, the survival entry in data set [7] was “improves survival”. In data set [1], the “covalent binding to HSA” value is on record as “showed drug-related mass shifts with HSA”. In addition, in data set [4], the “in vitro target engagement in target tissue homogenate (predicted mass shift)” value is on record as “show the predicted mass shifts”.
As to `N.N.[Cl][Pt][Cl]` [cisplatin], in data set [2], the “proposed MoA confirmed” value is listed as “shows the predicted molecular mass”.
Take `C=CC(=O)N1CCN(c2nc(=O)n(-c3c(C)ccnc3C(C)C)c3nc(-c4c(O)cccc4F)c(F)cc23)[C@@H](C)C1` [sotorasib]: the “covalent binding to HSA” value in data set [1] is listed as “negligible binding”.
Same read-out and setting: next, `CN(C)C/C=C/C(=O)Nc1cc2c(Nc3ccc(F)c(Cl)c3)ncnc2cc1O[C@H]1CCOC1` [afatinib]: “minimal binding; also recorded: limited, but detectable covalent binding”.
